# T1: Tyrosinase (Agaricus bisporus) (UniProt O42713)
# T1 sequence (whole entry): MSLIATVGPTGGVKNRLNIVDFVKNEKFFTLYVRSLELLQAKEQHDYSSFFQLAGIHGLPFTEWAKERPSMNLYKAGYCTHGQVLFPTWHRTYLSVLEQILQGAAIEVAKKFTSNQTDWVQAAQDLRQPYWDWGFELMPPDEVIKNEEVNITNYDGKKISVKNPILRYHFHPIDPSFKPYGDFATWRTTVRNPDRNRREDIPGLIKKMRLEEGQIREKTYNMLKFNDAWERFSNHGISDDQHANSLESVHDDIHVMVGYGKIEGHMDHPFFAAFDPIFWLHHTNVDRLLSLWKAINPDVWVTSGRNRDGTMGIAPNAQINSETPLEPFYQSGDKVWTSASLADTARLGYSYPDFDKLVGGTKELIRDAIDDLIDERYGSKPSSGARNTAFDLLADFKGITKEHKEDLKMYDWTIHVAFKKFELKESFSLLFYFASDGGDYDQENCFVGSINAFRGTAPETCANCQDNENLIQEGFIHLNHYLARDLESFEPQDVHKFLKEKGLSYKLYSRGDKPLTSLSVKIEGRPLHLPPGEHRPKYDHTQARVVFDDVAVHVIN
# Columns and labels:
# [1] = Apparent partition coefficient in phosphate buffer of pH 7.4 by HPLC analysis; type: physicochemical
# Procedure, shortened: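 Log Pexp measured at room temperature in 1-octanol/pH 7.4 phosphate buffer, phases mutually pre-saturated. Compound dissolved in octanol and shaken 30 min to equilibrium. Each phase analysed by HPLC, octanol phase first diluted 1:10 in acetonitrile. P taken as the ratio of octanol to buffer peak area.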
# [2] = Chemical stability in phosphate buffer of pH 7.4 at 10 uM by HPLC analysis; type: physicochemical; details: pH 7.4, 10 µM
# Procedure, shortened: (§1)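 Hydrolysis at 37 °C in pH 7.4 PBS containing 20% DMSO, substrate 10^-5 M. Aliquots analysed by reversed-phase HPLC with UV at 300 nm to give half-life.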
# [3] = test system: Plasma; assay: Stability in 80% human plasma at 10 uM by HPLC analysis; type: ADME, cell-free
# Procedure, shortened: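 Pooled heparinised human plasma from healthy donors, stored at –70 °C, diluted to 80% (v/v) with pH 7.4 isotonic phosphate buffer. Substrate 10^-5 M, incubated at 37 °C. At intervals, 200 µL aliquots quenched in 400 µL acetonitrile and centrifuged; supernatant analysed by HPLC for substrate and products to give half-life.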
# [4] = test system: tyrosinase; assay: Stability assessed as half life at 50 uM by HPLC analysis in presence of mushroom tyrosinase; type: ADME
# Procedure, shortened: (§2)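 Mushroom tyrosinase at 100U/mL in pH 7.4 phosphate buffer (2.4 mL) with DMSO (0.6 mL), 37 °C. Prodrug added from 10^-2 M stock, final substrate 5 x 10^-5 M, incubated with gentle stirring. Consumption followed by HPLC with UV at 300 nm, giving half-life of activation. Km and Vmax determined; turnover number derived from Vmax.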
# [5] = organism: Homo sapiens; assay: Stability assessed as hydrolytic half life in 80% human plasma at 10 uM by HPLC analysis
# [6] = Ratio of chemical stability in phosphate buffer of pH 7.4 to chemical stability in human plasma; type: ADME
# [7] = target: T1, Tyrosinase (Agaricus bisporus); assay: Binding affinity to Mushroom tyrosinase assessed as compound turnover by HPLC analysis; procedure, shortened: as §2
# [8] = Chemical stability of the assessed as hydrolytic half life in phosphate buffer of pH 7.4 at 10 uM by HPLC analysis; type: physicochemical; procedure, shortened: as §1
# [9] = substrate: CCOC(=O)c1ccc(/N=N/N(C)C(=O)NCCc2ccc(O)c(O)c2)cc1; assay: (§3) Activity at mushroom tyrosinase; details: Agaricus bisporus; procedure, shortened: as §2
# [10] = substrate: CN(/N=N/c1ccc(C#N)cc1)C(=O)NCCc1ccc(O)cc1; assay: as §3; details: Agaricus bisporus; procedure, shortened: as §2
Molecule,logD [1],Stability [2],Stability [3],half-life at 50 µM [4],half-life at 10 µM [5],Ratio [6],Activity [7],half-life at 10 µM [8],other results
CC(=O)c1ccc(/N=N/N(C)C(=O)NCCc2ccc(O)cc2)cc1,3.25,15 days,2 days,0.217 h,–,–,–,–,–
CCOC(=O)c1ccc(/N=N/N(C)C(=O)NCCc2ccc(O)cc2)cc1,3.96,15 days,–,0.215 h,71.5 h,–,–,–,–
Cc1ccc(/N=N/N(C)C(=O)NCCc2ccc(O)c(O)c2)cc1,4.17,2 days,–,0.14 h,5.66 h,1.5,–,–,–
CN(/N=N/c1ccc(C#N)cc1)C(=O)NCCc1ccc(O)cc1,2.89,15 days,2 days,0.197 h,–,–,0.6 s⁻¹,–,–
NCCc1ccc(O)c(O)c1,–,–,–,–,–,–,439 s⁻¹,–,–
CCOC(=O)c1ccc(/N=N/N(C)C(=O)NCCc2ccc(O)c(O)c2)cc1,3.78,–,–,0.102 h,14.7 h,1.5,6 s⁻¹,20.8 h,–
CC(=O)c1ccc(/N=N/N(C)C(=O)NCCc2ccc(O)c(O)c2)cc1,3.24,–,–,0.165 h,9.3 h,1.5,–,15.1 h,–
Cc1ccc(/N=N/N(C)C(=O)NCCc2ccc(O)cc2)cc1,3.9,–,2 days,0.303 h,–,–,–,364 h,–
NCCc1ccc(O)cc1,–,–,–,–,–,–,25.9 s⁻¹,–,–
"Tyrosinase (Agaricus bisporus), O42713 (protein) MSLIATVGPTGGVKNRLNIVDFVKNEKFFTLYVRSLELLQAKEQHDYSSFFQLAGIHGLPFTEWAKERPSMNLYKAGYCTHGQVLFPTWHRTYLSVLEQILQGAAIEVAKKFTSNQTDWVQAAQDLRQPYWDWGFELMPPDEVIKNEEVNITNYDGKKISVKNPILRYHFHPIDPSFKPYGDFATWRTTVRNPDRNRREDIPGLIKKMRLEEGQIREKTYNMLKFNDAWERFSNHGISDDQHANSLESVHDDIHVMVGYGKIEGHMDHPFFAAFDPIFWLHHTNVDRLLSLWKAINPDVWVTSGRNRDGTMGIAPNAQINSETPLEPFYQSGDKVWTSASLADTARLGYSYPDFDKLVGGTKELIRDAIDDLIDERYGSKPSSGARNTAFDLLADFKGITKEHKEDLKMYDWTIHVAFKKFELKESFSLLFYFASDGGDYDQENCFVGSINAFRGTAPETCANCQDNENLIQEGFIHLNHYLARDLESFEPQDVHKFLKEKGLSYKLYSRGDKPLTSLSVKIEGRPLHLPPGEHRPKYDHTQARVVFDDVAVHVIN",–,–,–,–,–,–,–,–,Km [9]: 710 µM; Vmax [9]: 0.31 mM/min; Km [10]: 310 µM; Vmax [10]: 0.03 mM/min

# Source: ChEMBL document CHEMBL1153016, “Dopamine- and tyramine-based derivatives of triazenes: activation by tyrosinase and implications for prodrug design” (Eur J Med Chem, 2009)
